# Reference: ChEMBL document CHEMBL1153733, “Imidazole derivatives as possible microbicides with dual protection” (Eur J Med Chem, 2010)
# Assays:
# HeLa = assay: Cytotoxicity against human HeLa cells at 200 ug/ml after 24 hrs by MTT assay; format: cell-based
# In short: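 HeLa cells seeded at 5.0 × 10⁴ per well in DMEM with 10% FCS, 24 h at 37 °C in 5% CO₂; medium replaced with fresh medium containing test dilutions, 10% DMSO vehicle in control wells. After a further 24 h, MTT added; formazan dissolved in DMSO, OD read at 540 nm. Mean ± SE of 3 estimations.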
# [1] = tested on: Trichophyton mentagrophytes; assay: Antifungal activity against Trichophyton mentagrophytes after 48 hrs by broth microdilution technique; format: functional
# In short: (§1)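 Broth microdilution MIC per NCCLS guidelines in RPMI 1640 buffered with MOPS; starting inoculum of test culture 1–5 × 10³ CFU/mL.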
# Candida albicans = assay: Antifungal activity against Candida albicans after 48 hrs by broth microdilution technique; format: functional; in short: as §1
# Trichomonas vaginalis = assay: Antitrichomonal activity against Trichomonas vaginalis after 48 hrs by trypan blue exclusion assay; format: functional
# In short: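 Trophozoites in TYM medium; stock solutions serially diluted in TYM to concentrations up to 0.1 mg/mL, DMSO/TYM as vehicle control. Parasites added, incubated anaerobically at 37 °C, viability checked by trypan blue exclusion under microscope (200×) from 3 to 48 h. MIC = lowest concentration with all cells dead at 48 h. Metronidazole reference; run three times.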
# Candida parapsilosis = assay: Antifungal activity against Candida parapsilosis after 48 hrs by broth microdilution technique; format: functional; details: Lodderomyces parapsilosis; in short: as §1
# Cryptococcus neoformans = assay: Antifungal activity against Cryptococcus neoformans after 48 hrs by broth microdilution technique; format: functional; in short: as §1
# Spermatozoa [2] = assay: Sperimcidal activity against human spermatozoa assessed as sperm motility at 1 % drug solution%; format: functional
# In short: (§2)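 Drop of sperm–compound mixture placed on slide under cover glass, examined by phase contrast microscopy in five fields; percentage of motile spermatozoa scored visually within 30–40 s. N-9 as reference control; some compounds tested as D-(-)-tartrate salts.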
# Spermatozoa [3] = assay: Sperimcidal activity against human spermatozoa assessed as sperm immobilization at 1 % drug solution%; format: functional; in short: as §2
# Sporothrix schenckii = assay: Antifungal activity against Sporothrix schenckii after 48 hrs by broth microdilution technique; format: functional; in short: as §1
# Aspergillus fumigatus = assay: Antifungal activity against Aspergillus fumigatus after 48 hrs by broth microdilution technique; format: functional; in short: as §1
Compound,Activity (HeLa),MIC [1] [µg/mL],MIC (Candida albicans) [µg/mL],MIC (Trichomonas vaginalis) [µM],MIC (Candida parapsilosis) [µg/mL],MIC (Cryptococcus neoformans) [µg/mL],Activity (Spermatozoa [2]) [%],Activity (Spermatozoa [3]) [%],MIC (Sporothrix schenckii) [µg/mL],MIC (Aspergillus fumigatus) [µg/mL]
Cc1ncc([N+](=O)[O-])n1CCSC(=S)N1CCN(c2ccccn2)CC1.O=C(O)C(O)C(O)C(=O)O,Non-toxic,50,> 50,6.38,> 50,> 50,0,100,50,> 50
Cc1ncc([N+](=O)[O-])n1CCOS(C)(=O)=O,,> 50,> 50,5.02,> 50,> 50,94.12,,50,> 50
Cc1ncc([N+](=O)[O-])n1CCSC(=S)N(C)C.O=C(O)C(O)C(O)C(=O)O,Non-toxic,50,> 50,1.14,> 50,> 50,0,100,> 50,> 50
CC(=O)OCCn1c([N+](=O)[O-])cnc1C,,> 50,> 50,23.5,> 50,> 50,82.35,,> 50,> 50
Cc1ncc([N+](=O)[O-])n1CCOC(=O)CCN1CCN(c2ccc(F)cc2)CC1,Non-toxic,50,> 50,1.54,> 50,> 50,88.24,,> 50,> 50
Cc1ncc([N+](=O)[O-])n1CCSC(=S)N1CCCCC1,Non-toxic,50,> 50,1,> 50,> 50,70.59,,25,> 50
Cc1ncc([N+](=O)[O-])n1CCOC(=O)CCN(C)CCC(Oc1ccc(C(F)(F)F)cc1)c1ccccc1 (stereo not given),Non-toxic,50,> 50,11.7,> 50,> 50,0,100,> 50,> 50
CCCCCCCCCc1ccc(OCCOCCOCCOCCOCCOCCOCCOCCOCCO)cc1 [NONOXYNOL 9],,,> 50,60.8,50,,0,,,
Cc1ncc([N+](=O)[O-])n1CCSC(=S)N1CCN(C)CC1,Non-toxic,50,> 50,7.6,> 50,> 50,0,100,50,> 50
Cc1ncc([N+](=O)[O-])n1CCOC(=O)CCn1ccnc1[N+](=O)[O-],Non-toxic,50,> 50,9.25,> 50,> 50,100,,> 50,> 50
Cc1ncc([N+](=O)[O-])n1CCSC(=S)N1CCN(c2ncccn2)CC1,Non-toxic,50,> 50,25.4,> 50,> 50,94.12,,> 50,> 50
Cc1ncc([N+](=O)[O-])n1CCOC(=O)CCl,,25,> 50,10.1,> 50,> 50,98.37,,> 50,> 50
Cc1ncc([N+](=O)[O-])n1CCn1cnc2ccccc21,Non-toxic,> 50,> 50,4.61,> 50,> 50,0,100,50,> 50
Cc1ncc([N+](=O)[O-])n1CCOC(=O)CCn1ccnc1,Non-toxic,50,> 50,10.7,> 50,> 50,100,,> 50,> 50
Cc1ncc([N+](=O)[O-])n1CCn1ccnc1,Non-toxic,> 50,25,14.1,> 50,> 50,92.36,,50,> 50
Cc1ncc([N+](=O)[O-])n1CCOC(=O)CCn1cncn1,Non-toxic,50,> 50,21.3,> 50,> 50,100,,> 50,> 50
Cc1ncc([N+](=O)[O-])n1CCOC(=O)CCn1nnc2ccccc21,Non-toxic,50,> 50,27.6,> 50,> 50,95.734,,> 50,> 50
C=CC(=O)OCCn1c([N+](=O)[O-])cnc1C,Non-toxic,50,> 50,42.2,> 50,50,70.59,,50,> 50
Cc1ncc([N+](=O)[O-])n1CCOC(=O)CCn1c([N+](=O)[O-])cnc1C,Non-toxic,50,> 50,20.6,> 50,> 50,88.24,,> 50,> 50
Cc1ncc([N+](=O)[O-])n1CCOC(=S)[S-].[Na+] [METRONIDAZOLE XANTHATE],Non-toxic,> 50,> 50,112,> 50,> 50,90.24,,> 50,> 50
OC(Cn1cncn1)(Cn1cncn1)c1ccc(F)cc1F [FLUCONAZOLE],Non-toxic,1,0.5,,1,1,,,2,2
CCN(CC)C(=S)SCCn1c([N+](=O)[O-])cnc1C,Non-toxic,25,50,1.03,> 50,50,100,,25,> 50
Cc1ncc([N+](=O)[O-])n1CCSC(=S)N1CCOCC1,Non-toxic,50,> 50,1.98,> 50,> 50,70.59,,50,> 50
Cc1ncc([N+](=O)[O-])n1CCSC(=S)N1CCN(c2ccc([N+](=O)[O-])cc2)CC1,Non-toxic,> 50,> 50,2.87,> 50,> 50,41.18,,> 50,> 50
Cc1ncc([N+](=O)[O-])n1CCOC(=O)CCN1CCN(c2ccc([N+](=O)[O-])cc2)CC1,Non-toxic,50,> 50,1.45,> 50,> 50,82.35,,> 50,> 50
Cc1ncc([N+](=O)[O-])n1CCSC(=S)N1CCCC1.O=C(O)C(O)C(O)C(=O)O,Non-toxic,50,50,8.33,> 50,50,0,100,25,> 50
COc1ccccc1N1CCN(C(=S)SCCn2c([N+](=O)[O-])cnc2C)CC1.O=C(O)C(O)C(O)C(=O)O,Non-toxic,25,> 50,5.94,> 50,> 50,0,100,50,> 50
Cc1ncc([N+](=O)[O-])n1CCO [METRONIDAZOLE],Non-toxic,,,11.7,,,100,,,
Cc1ncc([N+](=O)[O-])n1CCCl,,> 50,> 50,6.6,> 50,50,58.82,,50,> 50
CS(=O)(=O)[O-].Cc1ncc([N+](=O)[O-])n1CC[n+]1ccccc1,Non-toxic,> 50,> 50,9.53,> 50,> 50,85.09,,> 50,> 50
